Results reported in paper PMC11583631 (RSC Advances, 2024).
Read-outs that look alike come from different tables or passages of the source.

Columns and labels:
[1] = test system: bacterial tyrosinase enzyme; experiment: in vitro bacterial tyrosinase inhibition assay; assay type: biochemical; details: L-tyrosine substrate; for Percentage inhibition: 37 °C, absorbance 475 nm; for IC50: by extrapolation of the graph
[2] = biological target: bacterial tyrosinase enzyme; details: standard inhibitors; ref [50]; cited from earlier work
[3] = test system: tyrosinase enzyme; experiment: kinetic studies; assay type: biochemical, bacterial; details: Lineweaver–Burk and Dixon plots, tyrosine 0.1–1 mM
Summary of the method: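 Isolated bacterial tyrosinase; pre-incubation and measurement timing as in the main inhibition assay. Lineweaver–Burk: 1/V vs 1/[S]. Ki (EI) and Ki′ (ESI) from secondary plots of slope and intercept vs inhibitor concentration. Dixon plot (1/V vs inhibitor concentration) confirmed inhibition type.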

| SMILES | Percentage inhibition [1] | IC50 [2] [µM] | IC50 [1] [µM] | type of inhibition [3] |
| --- | --- | --- | --- | --- |
| Cc1ccc(C)c(NC(=O)CSc2nnc(-c3cc4c(ccc5ccccc54)o3)n2-c2ccccc2)c1 [20b, N-(2,5-dimethylphenyl)-2-((5-(naphtho[2,1-b]furan-2-yl)-4-phenyl-4H-1,2,4-triazol-3-yl)thio)acetamide] | 31.40 ± 0.25 |  |  |  |
| O=c1cc(CO)occ1O [Kojic acid, reference compound] | 6.80 ± 0.58 | 30.3 ± 0.75 |  |  |
| O=C(CSc1nnc(-c2cc3c(ccc4ccccc43)o2)n1-c1ccccc1)N1CCOCC1 [20i, 1-Morpholino-2-((5-(naphtho[2,1-b]furan-2-yl)-4-phenyl-4H-1,2,4-triazol-3-yl)thio)ethanone] | 30.55 ± 0.1 |  | 1.99 ± 0.07 |  |
| COc1ccc(OC)c(NC(=O)CSc2nnc(-c3cc4c(ccc5ccccc54)o3)n2-c2ccccc2)c1 [20d, N-(2,5-dimethoxyphenyl)-2-((5-(naphtho[2,1-b]furan-2-yl)-4-phenyl-4H-1,2,4-triazol-3-yl)thio)acetamide] | 22.77 ± 0.17 |  |  |  |
| O=C(CSc1nnc(-c2cc3c(ccc4ccccc43)o2)n1-c1ccccc1)Nc1ccccc1Cl [20f, N-(2-chlorophenyl)-2-((5-(naphtho[2,1-b]furan-2-yl)-4-phenyl-4H-1,2,4-triazol-3-yl)thio)acetamide] | 32.34 ± 0.07 |  | 0.51 ± 0.12 | non-competitively |
| CCN(CC)C(=O)CSc1nnc(-c2cc3c(ccc4ccccc43)o2)n1-c1ccccc1 [20j, N,N-diethyl-2-((5-(naphtho[2,1-b]furan-2-yl)-4-phenyl-4H-1,2,4-triazol-3-yl)thio)acetamide] | 2.61 ± 0.50 |  | 23.03 ± 0.18 |  |
| O=C(CSc1nnc(-c2cc3c(ccc4ccccc43)o2)n1-c1ccccc1)Nc1ccc(F)cc1 [20h, N-(4-fluorophenyl)-2-((5-(naphtho[2,1-b]furan-2-yl)-4-phenyl-4H-1,2,4-triazol-3-yl)thio)acetamide] | 13.92 ± 0.11 |  | 9.36 ± 0.06 |  |
| CCCCc1ccc(NC(=O)CSc2nnc(-c3cc4c(ccc5ccccc54)o3)n2-c2ccccc2)cc1 [20a, N-(4-butylphenyl)-2-((5-(naphtho[2,1-b]furan-2-yl)-4-phenyl-4H-1,2,4-triazol-3-yl)thio)acetamide] | 22.84 ± 0.05 |  |  |  |
| COc1ccccc1NC(=O)CSc1nnc(-c2cc3c(ccc4ccccc43)o2)n1-c1ccccc1 [20g, N-(2-methoxyphenyl)-2-((5-(naphtho[2,1-b]furan-2-yl)-4-phenyl-4H-1,2,4-triazol-3-yl)thio)acetamide] | 5.40 ± 0.05 |  | 12.9 ± 0.15 |  |
| O=C1O[C@H]([C@@H](O)CO)C(O)=C1O [Ascorbic acid, reference compound] | 58.66 ± 1.00 | 11.5 ± 1 |  |  |
| CCNC(=O)CSc1nnc(-c2cc3c(ccc4ccccc43)o2)n1-c1ccccc1 [20c, N-ethyl-2-((5-(naphtho[2,1-b]furan-2-yl)-4-phenyl-4H-1,2,4-triazol-3-yl)thio)acetamide] | 22.62 ± 0.30 |  |  |  |
